# Scp1 inh – blocks human Scp-1 phosphatase activity | Q9GZU7 | Recombinant Scp1, phosphopeptide, malachite green phosphate absorbance | inhibition, % at 20 µM | 340,000 compounds, 0.88% hits;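 active means inhibition above about 50% at 20 µM, limit read from the data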;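 further: plate controls were DMSO wells with enzyme for no effect and wells lacking enzyme for full effect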
# Target sequence (Q9GZU7 76-261 limits assumed): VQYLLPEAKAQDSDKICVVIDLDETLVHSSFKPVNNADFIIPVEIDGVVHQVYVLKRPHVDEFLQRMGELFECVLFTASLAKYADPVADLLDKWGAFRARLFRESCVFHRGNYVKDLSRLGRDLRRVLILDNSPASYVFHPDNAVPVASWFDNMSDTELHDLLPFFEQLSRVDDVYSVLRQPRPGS
#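 Test system: SCP-1 phosphatase catalytic domain, residues 76-261 | Compound dosing: One concentration, 20 µM, with 1.0% DMSO | Schedule: 45 min room-temperature reaction, 5 min colour, 30 min stabiliser | Detection: Absorbance at 630 nm | Read-out basis: % inhibition of SCP-1 phosphate liberation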
# STEP block – STEP (human) phosphatase inhibition; inhibition, % at 20 µM; 360,000 compounds, 0.25% hits; P54829; AID 588621; recombinant STEP, OMFP fluorogenic substrate, fluorescence;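 active means inhibition at 20 µM, scaled per plate between control wells, above about 37%, limit read from the data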;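 further: 0% = DMSO with enzyme and substrate and 100% = substrate only without enzyme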
#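 System: STEP (striatal-enriched tyrosine phosphatase) enzyme, cell-free; medium: Bis-Tris pH 6.0 buffer with DTT, detergent; dosing: 20 µM, 1% DMSO; times: reaction 20 min, ambient temperature; detection: fluorescence, 480/540 nm; read-out basis: normalized % inhibition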
# SUMO1-SIM PPI – SUMO1-SIM interaction modulation. SUMO1 binding to a labelled peptide, TR-FRET, 1 h. AID 602429. P63165. 360,000 compounds, 0.33% hits. inhibition, % at 20 µM; in the data active means inhibition above about 37%
# Target sequence (P63165 whole entry, looked up): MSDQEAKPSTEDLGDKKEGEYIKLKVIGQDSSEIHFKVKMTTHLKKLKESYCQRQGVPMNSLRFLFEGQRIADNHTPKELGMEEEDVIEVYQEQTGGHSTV
# Rpn11 block – Rpn11 (human) deubiquitinase inhibition. human 26S proteasome, Ub4-pepOG fluorescence polarization; 20S core pre-blocked with epoxomicin. inhibition, % at 20 µM. 360,000 compounds, 0.59% hits;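 active means inhibition at 20 µM, scaled to each plate's controls, above about 33%, limit read from the data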
# Target sequence (O00487 whole entry, looked up): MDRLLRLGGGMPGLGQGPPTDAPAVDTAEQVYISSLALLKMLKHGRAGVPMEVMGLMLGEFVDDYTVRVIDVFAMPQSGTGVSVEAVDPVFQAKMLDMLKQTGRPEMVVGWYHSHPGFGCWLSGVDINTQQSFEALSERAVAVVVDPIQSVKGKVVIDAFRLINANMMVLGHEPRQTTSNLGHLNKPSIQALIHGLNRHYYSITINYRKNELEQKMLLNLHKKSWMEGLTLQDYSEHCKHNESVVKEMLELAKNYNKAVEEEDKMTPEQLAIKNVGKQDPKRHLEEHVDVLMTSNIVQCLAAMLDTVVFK
# DNMT1 inh – blocks human DNA methyltransferase DNMT1; 360,000 compounds, 0.83% hits; inhibition (reported as % activation of signal), % at 10 µM; DNMT1 molecular beacon, Hinp1I cleavage, fluorescence; in the data active means inhibition above about 50%
# LMPTP inh – blocks human LMPTP phosphatase; inhibition, % at 20 µM; AID 651560; 360,000 compounds, 0.22% hits; P24666; recombinant LMPTP-A, OMFP fluorogenic substrate, fluorescence intensity;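 active means compounds that cut the enzyme signal by at least half of the control window in the single-dose screen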;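 further: plate controls were DMSO wells with enzyme plus substrate for no effect and substrate without enzyme for full effect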
#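 Assay system: LMPTP-A enzyme. Input: 0.625 nM LMPTP-A final. Probe or stimulus: 400 µM OMFP. Compound dosing: single 20 µM dose. Schedule: 50 min dark incubation at room temperature. Detection: fluorescence intensity of OMFP turnover product. Read-out: percent inhibition versus substrate-only and uninhibited controls. Benchmarks: no-enzyme low control, uninhibited high control.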
# Scp1 confirm – confirmation of human Scp-1 phosphatase inhibitors. shares compounds with Scp1 inh. recombinant SCP-1 catalytic domain, phosphate release, malachite green absorbance. inhibition, % at 20 µM. 2,500 compounds, 61% hits. AID 540281;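 further: plate controls were DMSO with enzyme for no effect and buffer wells lacking enzyme for full effect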
# MG interference – interferes with malachite green readout, flagging false Scp-1 hits; 2,500 tested, under 10 active; apparent inhibition (interference), % at 20 µM; shares compounds with Scp1 inh; Colorimetric interference counterscreen, malachite green absorbance 630 nm;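 further: compounds added after enzyme reaction finished so only phosphate colour detection is probed; plate controls were DMSO wells with completed Scp-1 reaction for no effect and substrate wells lacking enzyme for full effect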
# Scp1 DSF – binds human Scp-1, shifting its melting temperature; 1,500 compounds, 25% hits; shares compounds with Scp1 inh; Recombinant SCP1, Sypro Orange thermal shift Tm; thermal shift relative to vanadate control, % at 40 µM; AID 540329;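 active means substances whose mean melting-temperature shift, as a percentage of the reference inhibitor's shift, reaches about 5.3%, limit read from the data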;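 further: 0% = Tm of DMSO wells and 100% = Tm with sodium orthovanadate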
# Active calls of the source: *; x = no result given. A selection: hits, their analogues and other compounds. The true share with any hit is near 2.3%.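 How the source made its calls, unless noted: active means inhibition of at least 30% at 20 µM; inactive means the rest.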
SMILES,Scp1 inh,STEP block,SUMO1-SIM PPI,Rpn11 block,DNMT1 inh,LMPTP inh,Scp1 confirm,MG interference,Scp1 DSF
O=C(Nc1oc2ccccc2c(=O)c1-c1ccc(Cl)cc1)c1ccco1,1,0,2,3,-4,0,x,x,x
CSc1ncc(C(=O)Nc2ccc(C(C)=O)cc2)c(-c2ccccc2)n1,-4,2,-6,4,0,1,x,x,x
COC(=O)C1CCN(C(=O)CN2C(=O)NC(CC(C)C)C2=O)CC1 (stereo unspecified),0,0,-2,4,1,-1,x,x,x
CCc1ccccc1N(CC(=O)NC(C)c1ccccc1)S(C)(=O)=O (stereo unspecified),-12,2,1,-1,0,-3,x,x,x
CCOC(=O)c1cc(-c2ccc(OC)cc2)nn1-c1ccccc1C(=O)O,61*,25,69*,7,28,11,42*,-8,-6
Cc1ccc[n+](CC(=O)Nc2ccc(Cl)c([N+](=O)[O-])c2)c1,84*,-1,-17,-5,3,-1,-1,-5,x
CCC(=O)Nc1ccc(NC(=S)NC(=O)/C=C/c2ccccc2)cc1,67*,12,2,-2,1,-1,-4,-16,x
Cc1ccccc1NC(=O)CN1C(=O)N/C(=C\c2ccccc2OCc2ccc(C(=O)O)cc2)C1=O,103*,3,-13,9,29,36,83*,-13,-487
Cc1ccc2nc(/C(C#N)=C\c3ccc(N4CCCCC4)c([N+](=O)[O-])c3)[nH]c2c1,109*,10,-12,-67,50,2,77*,-3,12*
CCOC(=O)c1c(C)[nH]c(C)c1C(=O)CSc1nc2ccccc2n1CCC#N,-4,14,3,-4,5,0,x,x,x
CCCN(CC(=O)Nc1ccccc1C)C(=O)C1CC(=O)N(Cc2ccccc2)C1 (stereo unspecified),4,2,4,0,0,-1,-3,-5,x
COc1ccc(OC)c(/C=N/NC(=O)CC2C(=O)NN=C2C)c1 (stereo unspecified),-2,-1,-8,-4,4,0,2,-6,x
CCOC(=O)CCn1nc(-c2ccc(Cl)cc2)cc1N,89*,1,3,-2,9,1,-19,-16,x
COc1cc2c(cc1OC)C(=O)C(c1ccc3c(c1)OCO3)CC2 (stereo unspecified),x,2,-2,8,5,1,x,x,x
CCn1c(=S)sc2c(=O)n(CC(=O)Nc3ccc(OC)c(Cl)c3)c(C)nc21,-11,0,0,6,-5,1,x,x,x
CC(C(=O)Nc1nccs1)N1C(=O)C2CC=CCC2C1=O (stereo unspecified),3,2,-3,1,3,-2,x,x,x
CCn1nc(NC(=O)c2ccncc2)c2cc3cccc(C)c3nc21,-10,1,-8,3,-2,2,x,x,x
C/C(N)=C(/C#N)C(=O)CSc1nc2ccccc2[nH]1,69*,9,9,-8,45,12,51*,-9,4
COc1ccccc1NC(=O)Cn1c(O)c(N=NC(=O)c2ccccc2O)c2ccccc21,94*,55*,-5,18,36,60*,90*,4,3
Cc1[nH]c2ccccc2c1C(=O)C(=O)NCc1nnnn1-c1ccc(F)c(F)c1,x,-3,1,-1,-1,1,x,x,x
O=C(O)c1ccc(Oc2ccc(S(=O)(=O)c3ccc(C(=O)O)c(C(=O)O)c3)cc2)cc1,54*,14,0,-26,10,0,41*,-25,-10
CCOC(=O)c1ccc2c(c1)N(CC)C(=O)c1ccccc1S2,83*,0,6,-10,2,1,13,-9,x
O=S(=O)(c1ccc(S(=O)(=O)N(Cc2ccccc2)Cc2ccco2)cc1)N1CCCC1,0,-2,1,-1,17,-1,x,x,x
Cc1ccc(OCC(=O)N/N=C/C=C/c2ccco2)cc1,73*,-1,0,3,26,3,59*,-10,7.5*
CCNc1nc(NCC)n2c(SCC(=O)Nc3cccc(Cl)c3)nnc2n1,54*,2,13,-5,18,0,50*,-14,-12
SMILES,Scp1 inh,STEP block,SUMO1-SIM PPI,Rpn11 block,DNMT1 inh,LMPTP inh,Scp1 confirm,MG interference,Scp1 DSF
CCCCNc1nnc(SCC(=O)c2c(N)n(C3CC3)c(=O)[nH]c2=O)s1,-9,-1,4,-1,1,-1,x,x,x
COc1ccc(OC)c(S(=O)(=O)N2CCC(C(=O)NCc3ccccn3)CC2)c1,-3,0,7,-7,1,0,x,x,x
CC1=NNC(=O)C1CCC(=O)N/N=C/c1ccco1 (stereo unspecified),-4,-4,-4,-3,-3,-2,46*,-14,-21
COc1cc(NC(=O)c2ccc(-c3cccnc3)c3ccoc23)cc(OC)c1OC,x,-1,1,-6,1,2,x,x,x
CC(=O)N/C(=C\c1ccccc1)C(=O)OCc1cccc(S(=O)(=O)N(C)C)c1,-8,1,-1,-1,-8,0,x,x,x
O=C(CSc1nc2c(sc3ccccc32)c(=O)n1CCO)NCc1ccco1,74*,3,5,-13,25,1,64*,-7,-19
CC(=O)Nc1ccc(C(=O)NC(CC(=O)O)c2ccc(Cl)cc2)cc1 (stereo unspecified),19,-5,5,1,6,0,x,x,x
CC[n+]1c(/C=C/Nc2ccccc2)sc2ccccc21,109*,1,-13,2,7,-2,14,-13,x
O=C(CSc1ncccc1-c1nc2ccccc2[nH]1)NCc1ccco1,56*,-1,21,17,8,6,66*,-3,6.5*
Cc1ccc(CNC(=O)COC(=O)CCCOc2ccc(Cl)cc2Cl)cc1,-7,-2,-2,5,-4,3,x,x,x
CCC12CCCN3CCC4(C(=C(C(=O)OC)C1)Nc1ccccc14)C32 (stereo unspecified),61*,-3,-1,-7,-4,2,-10,-13,x
COc1ccc2nc(Nc3nc(CSc4nnnn4-c4ccccc4)cc(=O)[nH]3)nc(C)c2c1,83*,4,0,8,-6,2,10,-7,x
